High-throughput results from PubChem.
Most compounds without a hit are left out; they make up all but 4.1% or so of the library.
Kir21 inh – inhibitors of mouse Kir2.1 inward-rectifier potassium channel; HEK293-Kir2.1, FluxOR thallium flux fluorescence; stronger effect = lower value; B-score at 10 µM; actives 0.85% (n = 310,000); AID 1672, 2009;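 active = fluorescence ratio B-score at or below minus 3 SD of library scores, with starting-brightness B-score within 2 SD, cut at about -4.2 in these data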;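 note: channel flux triggered by added potassium and thallium sulfate stimulus; B-score of peak minus minimum fluorescence over baseline after thallium stimulus; more negative B-score means stronger Kir2.1 block with less thallium influx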
Target sequence (P35561 whole entry, looked up): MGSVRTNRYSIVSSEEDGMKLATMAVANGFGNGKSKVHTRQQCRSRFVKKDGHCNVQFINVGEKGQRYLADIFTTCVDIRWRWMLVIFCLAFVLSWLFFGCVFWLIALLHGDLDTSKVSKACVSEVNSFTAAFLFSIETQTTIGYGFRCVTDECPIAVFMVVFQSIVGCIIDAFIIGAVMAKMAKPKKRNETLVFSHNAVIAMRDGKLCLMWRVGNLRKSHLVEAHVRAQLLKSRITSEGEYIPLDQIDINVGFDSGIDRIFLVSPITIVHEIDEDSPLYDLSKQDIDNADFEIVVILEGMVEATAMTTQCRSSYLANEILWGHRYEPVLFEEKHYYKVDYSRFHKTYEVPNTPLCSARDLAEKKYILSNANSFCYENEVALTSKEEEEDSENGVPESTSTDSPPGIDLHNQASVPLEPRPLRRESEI
RGS4 pot – RGS4 potentiators or activators, primary screen, cell-based, HEK293 M3R inducible RGS4, calcium flux. actives 0.92% (n = 310,000). carbachol calcium flux Fluo4; stronger effect = lower value. B-score at 10 µM;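 active = B-score of the integrated calcium signal more than 4 SD below the library mean, with starting fluorescence not abnormally high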;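 note: negative B-score means reduced calcium response which marks RGS4 activation or potentiation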
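Material: M3R-expressing HEK293 line, RGS4 induced by doxycycline | Schedule: Overnight RGS4 induction, 30 min dye load 37 °C, 20 min compound RT | Measured by: Fluo4 fluorescence kinetic imaging of calcium | Read-out: Integrated calcium ratio converted to B score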
MrgX1 PAM – positive allosteric modulators of MrgX1, primary screen, HEK293 cells, Fluo-4 calcium flux; Mas-related G-protein coupled receptor member X1 (Homo sapiens), Q96LB2; FDSS; stronger effect = higher value; B-score at 10 µM; actives 0.63% (n = 310,000);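 active = plate-corrected calcium response at least 3 library SD above typical, normal starting fluorescence, not activating the receptor alone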;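 note: compound read alongside a low EC10 to EC30 dose of BAM8-22 agonist; peak minus trough fluorescence over baseline measured at the second addition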
RGS4 inh – RGS4 inhibitors, primary screen, cell-based, HEK293 M3R inducible RGS4, calcium flux | Regulator of G-protein signaling 4 (Homo sapiens), P49798 | Fluo-4 calcium flux; stronger effect = higher value; triggered by carbachol at its EC20 | B-score at 10 µM | actives 0.45% (n = 310,000) | AID 463165, 2010;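 active = B-score, a plate-corrected calcium signal, over three deviations above library mean, with baseline fluorescence within five deviations of library mean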;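 note: RGS4 expression induced by doxycycline in cells with stable M3 receptor; B-score is computed from the integrated fluorescence ratio over baseline after carbachol; higher B-score means a larger calcium signal and so more RGS4 inhibition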
Target sequence (P49798 whole entry, looked up): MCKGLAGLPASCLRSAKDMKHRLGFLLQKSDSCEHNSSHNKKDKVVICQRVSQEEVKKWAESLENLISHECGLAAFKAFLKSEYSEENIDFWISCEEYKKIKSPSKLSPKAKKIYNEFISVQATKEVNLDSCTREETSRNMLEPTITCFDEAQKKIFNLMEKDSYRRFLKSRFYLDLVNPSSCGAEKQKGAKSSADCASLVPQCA
MrgX1 antag – antagonists of human MrgX1 receptor, primary screen, HEK293 cells, Fluo-4 calcium flux; Mas-related G-protein coupled receptor member X1 (Homo sapiens), Q96LB2; BAM8-22 antagonism; stronger effect = lower value; B-score at 10 µM; actives 1.3% (n = 310,000); AID 588676, 2011;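 active = calcium-response B-score plate-corrected more than 3 library SD below zero, starting fluorescence within 5 deviations, no agonist response on first addition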;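 note: peak minus trough fluorescence over baseline after final BAM8-22 challenge near maximal dose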
MrgX1 ag – agonists of human MrgX1 receptor, primary screen, HEK293 cells, Fluo-4 calcium flux | actives 0.44% (n = 310,000) | B-score at 10 µM | Fluo-4 calcium fluorescence, agonist mode; stronger effect = higher value | Mas-related G-protein coupled receptor member X1 (Homo sapiens), Q96LB2;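 active = calcium response B-score plate-corrected fluorescence ratio at least 3 library SD, with starting fluorescence B-score inside 5 SD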
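Test system: HEK293 cells stably expressing human MrgX1 receptor; amount: 15,000 cells per well; doses: compound delivered in addition one of three; times: overnight plating before 1 h dye loading; detection: Fluo-4 NW calcium-flux fluorescence, kinetic read; read-out basis: B-scored fluorescence response ratio; controls: positive and negative controls per plate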
MrgX1 ag reconf – MrgX1 receptor agonists, duplicate retest, confirmation, HEK293 cells, Fluo-4 calcium flux. shares compounds with MrgX1 ag. Fluo-4 calcium fluorescence, FDSS. activation, % at 10 µM. actives 78% (n = 600);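 active = calcium signal rise, corrected for plate position, at least 3 library SD high, with starting brightness within 5 such deviations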
HEK293 Ca flux – nonspecific calcium signal in parental HEK293, confirmation, counter-screen for MrgX1 antagonist project, parental HEK293 cells, Fluo-4 calcium flux. shares compounds with MrgX1 antag. Fluo-4 calcium fluorescence, FDSS. fluorescence ratio F(max-min)/F0 at 10 µM. actives 2% (n = 4,000). AID 624111, 2012;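 active = duplicate-averaged calcium fluorescence ratio at least three times the standard deviation of buffer wells, a nonspecific response in parental cells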
HEK293 Ca counter – calcium response in parental HEK293 cells, primary screen, counter-screen for MrgX1 allosteric activator project, cell-based, Fluo-4 calcium flux, duplicate; shares compounds with MrgX1 antag; Fluo-4 fluorescence ratio; stronger effect = higher value; fluorescence ratio F(max-min)/F0 at 10 µM; actives 0.4% (n = 4,000);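 active = calcium fluorescence ratio, averaged over duplicates, at least 3 SD of the buffer-well ratio, meaning a nonspecific response in receptor-free cells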;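 note: untransfected parental HEK293 lacking MrgX1 used as counterscreen for MrgX1 allosteric activators; fluorescence change taken during the second addition on a kinetic imager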
HEK293 Ca cntr2 – calcium response in parental HEK293 cells, primary screen, counter-screen for MrgX1 agonist project, cell-based, Fluo-4 calcium flux, duplicate, agonist mode; shares compounds with MrgX1 antag; Fluo-4 calcium fluorescence (FDSS); stronger effect = higher value; fluorescence ratio F(max-min)/F0 at 10 µM; actives 8.7% (n = 4,000);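 active = calcium fluorescence ratio at least three times the spread of buffer wells, meaning a non-specific response in parental cells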
Starred values were filed as active, the others as inactive; i = inactive; x = not tested or not shown.

SMILES	Kir21 inh	RGS4 pot	MrgX1 PAM	RGS4 inh	MrgX1 antag	MrgX1 ag	MrgX1 ag reconf	HEK293 Ca flux	HEK293 Ca counter	HEK293 Ca cntr2
CCC(=O)N/C(N)=N/c1nc2ccccc2o1	0.82	i	i	i	i	i	x	x	x	x
CN(CC(=O)Nc1c(Cl)cccc1Cl)C(=O)c1cc(-c2cccs2)nn1-c1ccccc1	0.24	i	i	i	i	i	x	x	x	x
O=C(CC1SC(=Nc2ccc(OC(F)F)cc2)N(CCN2CCOCC2)C1=O)Nc1ccccc1 (centres undefined)	-1.4	i	i	i	i	i	x	x	x	x
Cc1ccc(S(=O)(=O)CC(O)COc2ccc(C#N)cc2)cc1 (centres undefined)	1.7	i	i	i	i	i	x	x	x	x
N[C@@H](Cc1c[nH]c2ccc(O)cc12)C(=O)O	x	x	i	x	i	32*	i	i	i	i
O=C(COC(=O)CNC(=O)C12CC3CC(CC(C3)C1)C2)NC1CCS(=O)(=O)C1 (centres undefined)	-0.45	i	i	i	i	i	x	x	x	x
CCC(=O)Nc1ccc(NC(=O)c2ccco2)c(OC)c1	-0.02	i	i	i	i	i	x	x	x	x
Cc1c(C(O)CN2CCN(Cc3ccc4c(c3)OCO4)CC2)c2ccccc2n1C (centres undefined)	0.45	i	i	i	i	33*	i	i	i	i
O=C(CNCC1(N2CCOCC2)CCCCC1)Nc1ccc(Cl)cc1	-0.55	i	i	i	i	74*	i	i	i	i
Cc1c(Cc2ccccc2)sc(/N=C/c2ccc3ccccc3c2)c1C(N)=O	x	x	i	x	i	i	x	x	x	x
CN1CCCN(c2ncnc3scc(-c4ccc(F)cc4)c23)CC1	-0.05	i	i	i	i	i	x	x	x	x
N#CC1(Nc2ccccc2)C(=O)Nc2ccccc21 (centres undefined)	-0.65	i	i	i	i	37*	137%*	i	i	i
N#Cc1ccc(-c2ccccc2)nc1SCCN1CCOCC1	0.31	i	i	i	i	28*	171%*	i	i	i
COc1ccc(C(=O)NCCS(=O)(=O)NC2CCCC2)cc1	-0.04	i	i	i	i	i	x	x	x	x
C=C(C)Cn1c(-c2ccccc2)nc2ccccc21	-1.9	i	i	i	i	31*	131%*	i	i	i
Cc1ccc(S(=O)(=O)N/N=C/c2cccn2-c2ccc(Cl)cc2)cc1	-2.1	i	i	i	i	i	x	x	x	x
O=C1Cc2ccccc2Sc2ccc(O)cc21	-0.02	i	i	i	i	29*	114%*	i	i	i
Cc1ccc(C(=O)NNC(=S)NC(=O)c2ccc(Cl)cc2Cl)cc1	-0.04	i	i	i	i	131*	585%*	i	i	116*
c1ccc(-c2ccc(-c3ccccn3)nn2)nc1	0.07	i	i	i	i	i	x	x	x	x
CCCCC(=O)NC(=S)NNC(=O)c1ccc(OC)cc1	-0.01	i	i	i	i	98*	578%*	i	i	97*
Cc1cc(C)nc(/N=C(\N)Nc2ccc(OCCC(C)C)cc2)n1	-3.2	i	i	i	i	118*	599%*	i	i	124*
Cc1cc(C)cc(NC(=O)Nc2ccc(N3CCCCC3)cc2)c1	0.03	i	i	i	i	30*	i	i	i	i
Clc1ccc2[nH]c3c(N4CCC5(CC4)OCCO5)ncnc3c2c1	-1.1	i	i	i	i	42*	238%*	i	i	50*
COc1cccc(-n2nnc(S(=O)(=O)c3ccc(C)cc3)c2N)c1	2.1	i	i	i	i	36*	i	i	i	i
COc1ccc(CNC(=O)C2CC(c3cccc([N+](=O)[O-])c3)=NO2)cc1 (centres undefined)	1.4	i	i	i	i	i	x	x	x	x
SMILES	Kir21 inh	RGS4 pot	MrgX1 PAM	RGS4 inh	MrgX1 antag	MrgX1 ag	MrgX1 ag reconf	HEK293 Ca flux	HEK293 Ca counter	HEK293 Ca cntr2
CCOC(=O)Cc1csc(N/C(=N/S(=O)(=O)c2ccc(F)cc2F)c2ccccc2)n1	1	i	i	i	i	30*	182%*	i	i	i
O=S(=O)(Nc1cccc(-c2ccc3nncn3n2)c1)c1cccc(F)c1	0.87	i	i	i	i	37*	177%*	i	i	i
C/C(=N\NC(=O)c1cc2ccccc2cc1O)c1ccccn1	0.07	i	i	i	i	68*	458%*	i	i	109*
CC(NC(=O)Cn1nc(C(F)(F)F)c2c1CCC2)c1ccccc1 (centres undefined)	-0.17	i	i	i	i	31*	134%*	i	i	i
Cc1ccc(NCc2ccccc2O)cc1	0.42	i	i	i	i	i	x	x	x	x
Nc1nc2ccccc2n1CCOc1ccc(F)cc1	-1.8	i	i	i	i	41*	134%*	i	i	i
COc1cccc(CNc2ccc(F)c(Cl)c2)c1	-1	i	i	i	i	i	x	x	x	x
CCSc1nc2ccccc2n1CCOc1ccccc1	-1.2	i	i	i	i	i	x	x	x	x
